Experimental data as given in ChEMBL document CHEMBL4387752, “Identification of substituted benzothiazole sulfones as potent and selective inhibitors of endothelial lipase” (Bioorg Med Chem Lett, 2019).
One block for each compound: values may come before it. Active and inactive are the calls of the source. No cut-off for these calls is given here.

Key:
Endothelial lipase [1] = biological target: T1, Endothelial lipase (Homo sapiens, UniProt Q9Y5X9); experiment: Inhibition of human endothelial lipase derived from human HT1080 cell conditioned media using PED-A1 as substrate incubated for 20 mins and measured every 20 secs for 10 mins by FRET assay
T1 sequence (Q9Y5X9 whole entry): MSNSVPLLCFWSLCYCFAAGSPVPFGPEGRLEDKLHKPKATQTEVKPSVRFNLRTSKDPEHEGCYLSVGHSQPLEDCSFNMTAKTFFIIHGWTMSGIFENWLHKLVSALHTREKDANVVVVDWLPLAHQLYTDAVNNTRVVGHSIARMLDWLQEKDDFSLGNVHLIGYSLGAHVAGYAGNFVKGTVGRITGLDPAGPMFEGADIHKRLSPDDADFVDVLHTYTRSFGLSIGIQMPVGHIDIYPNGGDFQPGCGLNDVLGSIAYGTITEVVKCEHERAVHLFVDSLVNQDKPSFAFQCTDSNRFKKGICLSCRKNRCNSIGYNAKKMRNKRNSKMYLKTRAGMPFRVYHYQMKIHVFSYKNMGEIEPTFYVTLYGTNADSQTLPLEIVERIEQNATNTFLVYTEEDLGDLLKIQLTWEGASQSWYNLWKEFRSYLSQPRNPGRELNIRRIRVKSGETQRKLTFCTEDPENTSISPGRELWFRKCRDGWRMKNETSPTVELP
Outline: (§1)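 IC50s were calculated from mean inhibition values of duplicate determinations.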

[2] = biological target: T2, Hepatic triacylglycerol lipase (Homo sapiens, UniProt P11150); experiment: Inhibition of human hepatic lipase expressed in African green monkey COS7 cells using PED-A1 as substrate incubated for 20 mins and measured every 20 secs for 10 mins by FRET assay; assay type: cell-based; outline: as §1
T2 sequence (P11150 whole entry): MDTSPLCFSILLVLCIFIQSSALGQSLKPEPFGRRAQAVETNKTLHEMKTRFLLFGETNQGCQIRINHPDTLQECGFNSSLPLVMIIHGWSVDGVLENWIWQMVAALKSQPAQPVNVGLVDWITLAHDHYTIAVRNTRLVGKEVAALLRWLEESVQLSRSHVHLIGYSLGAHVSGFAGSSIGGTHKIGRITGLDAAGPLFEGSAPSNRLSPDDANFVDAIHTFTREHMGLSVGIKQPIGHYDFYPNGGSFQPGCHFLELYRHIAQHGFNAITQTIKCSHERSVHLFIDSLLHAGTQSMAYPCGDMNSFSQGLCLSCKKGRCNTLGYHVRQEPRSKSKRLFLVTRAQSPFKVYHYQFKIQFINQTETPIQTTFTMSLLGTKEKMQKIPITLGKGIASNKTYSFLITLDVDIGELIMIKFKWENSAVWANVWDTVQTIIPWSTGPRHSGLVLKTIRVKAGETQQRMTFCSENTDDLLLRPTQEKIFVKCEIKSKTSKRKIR

[3] = Ratio of total AUC in Balb/c mouse at 20 mg/kg, po to total AUC in Balb/c mouse at 10 mg/kg, po measured after 24 hrs; assay type: ADME, organism-based; details: in vivo
Outline: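 Ratio of AUCtotal between 20 and 10 mg/kg oral doses in fasted male balb/c mice. Vehicle was ethanol/PEG 400/water (10:60:30).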

[4] = Metabolic stability in Balb/c mouse liver microsomes assessed as parent compound remaining at 0.5 uM measured after 10 mins; assay type: ADME, Microsome; details: read-out: Stability
Outline: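 Test compound at 0.5 μM was incubated for 10 min with mouse liver microsomes. The read-out is the percentage of parent remaining.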

[5] = Cmax in Balb/c mouse at 20 mg/kg, po; assay type: ADME, organism-based; set-up: dose 20 mg/kg, route oral; details: in vivo
Outline: (§2)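 Oral PK in fasted male balb/c mice. Dosing vehicle was ethanol/PEG 400/water (10:60:30).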

[6] = Half life in Balb/c mouse at 30 mg/kg, po; assay type: ADME, organism-based; details: in vivo; outline: as §2
[7] = Cmin in C57BL/6 mouse at 20 mg/kg, po bid measured after 102 hrs; assay type: ADME, organism-based; details: in vivo, read-out: Cmin
Outline: (§3)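 Satellite PK cohort of wild-type C57BL/6 mice given 20 mg/kg p.o. b.i.d. over 4 days. Plasma levels were taken at 8, 24 and 102 h.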

[8] = Ratio of Cmin in C57BL/6 mouse at 20 mg/kg, po bid measured after 102 hrs to IC50 for inhibition of mouse endothelial lipase expressed in HEK293F cells using D31-POPC-HDL as substrate incubated for 2 hrs in presence of mouse plasma by LC/MS analysis; assay type: organism-based; details: in vivo
[9] = Plasma concentration in Balb/c mouse at 20 mg/kg, po measured after 7 hrs; assay type: ADME, organism-based; outline: as §2
[10] = Cmin in C57BL/6 mouse at 20 mg/kg, po bid measured after 8 hrs; assay type: ADME, organism-based; details: in vivo, read-out: Cmin; outline: as §3
Mus musculus [11] = experiment: Effect on in LDL-C level in C57BL/6 mouse plasma at 20 mg/kg, po bid measured after 1 to 4 days by FPLC analysis; assay type: functional, organism-based
Outline: (§4)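 Wild-type C57BL/6 mice were dosed at 20 mg/kg p.o. b.i.d. for 4 days alongside a vehicle control group. Lipoprotein profiles were obtained by FPLC on day 1 and day 4, using plasma pooled from 8 mice.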

[12] = Ratio of Cmin in Balb/c mouse at 20 mg/kg, po bid to IC50 for inhibition of mouse endothelial lipase expressed in HEK293F cells using D31-POPC-HDL as substrate incubated for 2 hrs in presence of mouse plasma by LC/MS analysis; assay type: organism-based; details: in vivo
[13] = Half life in Balb/c mouse at 20 mg/kg, po; assay type: ADME, organism-based; details: in vivo; outline: as §2
[14] = Total AUC in Balb/c mouse at 20 mg/kg, po measured after 24 hrs; assay type: ADME, organism-based; set-up: dose 20 mg/kg, time AUCmax, route oral; details: in vivo; outline: as §2
Endothelial lipase [15] = biological target: T3, Endothelial lipase (Mus musculus, UniProt Q9WVG5); experiment: Inhibition of mouse endothelial lipase expressed in HEK293F cells using D31-POPC-HDL as substrate incubated for 2 hrs in presence of mouse plasma by LC/MS analysis
T3 sequence (Q9WVG5 whole entry): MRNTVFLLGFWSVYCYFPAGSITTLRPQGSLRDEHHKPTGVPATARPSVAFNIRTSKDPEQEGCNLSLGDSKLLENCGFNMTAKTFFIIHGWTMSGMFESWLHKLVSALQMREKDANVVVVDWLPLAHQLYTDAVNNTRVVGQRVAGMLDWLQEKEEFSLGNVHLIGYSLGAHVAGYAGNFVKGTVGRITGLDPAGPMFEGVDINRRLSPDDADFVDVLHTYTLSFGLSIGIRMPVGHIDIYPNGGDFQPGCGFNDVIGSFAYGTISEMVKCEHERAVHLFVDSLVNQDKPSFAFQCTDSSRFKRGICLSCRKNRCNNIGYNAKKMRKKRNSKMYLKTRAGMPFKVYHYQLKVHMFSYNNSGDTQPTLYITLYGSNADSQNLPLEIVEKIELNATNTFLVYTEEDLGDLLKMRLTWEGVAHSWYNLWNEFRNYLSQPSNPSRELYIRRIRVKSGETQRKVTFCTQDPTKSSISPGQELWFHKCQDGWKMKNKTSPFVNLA
Outline: (§5)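 IC50 values were derived from the means of duplicate inhibition measurements.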

[16] = Plasma concentration in Balb/c mouse at 10 mg/kg, po measured after 24 hrs; assay type: ADME, organism-based; outline: as §2
Mus musculus [17] = experiment: Increase in HDL-C level in C57BL/6 mouse plasma at 20 mg/kg, po bid measured after 1 to 4 days by FPLC analysis; assay type: functional, organism-based; outline: as §4
[18] = Plasma concentration in Balb/c mouse at 30 mg/kg, po measured after 7 hrs; assay type: ADME, organism-based; outline: as §2
[19] = Plasma concentration in Balb/c mouse at 20 mg/kg, po measured after 24 hrs; assay type: ADME, organism-based; outline: as §2
[20] = Cmin in C57BL/6 mouse at 20 mg/kg, po bid measured after 24 hrs; assay type: ADME, organism-based; details: in vivo, read-out: Cmin; outline: as §3
Homo sapiens = species: Homo sapiens; experiment: Selectivity index, ratio of IC50 for inhibition of human hepatic lipase expressed in African green monkey COS7 cells to IC50 for inhibition of human endothelial lipase derived from human HT1080 cell conditioned media; assay type: cell-based
[21] = Cmax in Balb/c mouse at 10 mg/kg, po; assay type: ADME, organism-based; set-up: dose 10 mg/kg, route oral; details: in vivo; outline: as §2
[22] = Tmax in Balb/c mouse at 30 mg/kg, po; assay type: ADME, organism-based; details: in vivo; outline: as §2
[23] = Ratio of Cmin in C57BL/6 mouse at 20 mg/kg, po bid measured after 8 hrs to IC50 for inhibition of mouse endothelial lipase expressed in HEK293F cells using D31-POPC-HDL as substrate incubated for 2 hrs in presence of mouse plasma by LC/MS analysis; assay type: organism-based; details: in vivo
[24] = Tmax in Balb/c mouse at 10 mg/kg, po; assay type: ADME, organism-based; details: in vivo; outline: as §2
[25] = Cmax in Balb/c mouse at 30 mg/kg, po; assay type: ADME, organism-based; set-up: dose 30 mg/kg, route oral; details: in vivo; outline: as §2
Endothelial lipase [26] = biological target: T1, Endothelial lipase; experiment: Inhibition of human endothelial lipase using D31-POPC-HDL as substrate incubated for 2 hrs in presence of human serum by LC/MS analysis; outline: as §5
[27] = Ratio of Cmin in C57BL/6 mouse at 20 mg/kg, po bid measured after 24 hrs to IC50 for inhibition of mouse endothelial lipase expressed in HEK293F cells using D31-POPC-HDL as substrate incubated for 2 hrs in presence of mouse plasma by LC/MS analysis; assay type: organism-based; details: in vivo
[28] = Tmax in Balb/c mouse at 20 mg/kg, po; assay type: ADME, organism-based; details: in vivo; outline: as §2
[29] = Half life in Balb/c mouse at 10 mg/kg, po; assay type: ADME, organism-based; details: in vivo; outline: as §2
[30] = Total AUC in Balb/c mouse at 30 mg/kg, po measured after 24 hrs; assay type: ADME, organism-based; set-up: dose 30 mg/kg, route oral, time AUCmax; details: in vivo; outline: as §2
[31] = Total AUC in Balb/c mouse at 10 mg/kg, po measured after 24 hrs; assay type: ADME, organism-based; set-up: dose 10 mg/kg, time AUCmax, route oral; details: in vivo; outline: as §2
[32] = Permeability of compound at pH 5.5 by PAMPA; assay type: ADME; details: read-out: permeability
Outline: (§6)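 Permeability was measured by parallel artificial membrane permeability assay (PAMPA) at pH 5.5 and pH 7.4. Values are reported in nm/s.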

Endothelial lipase [33] = biological target: T3, Endothelial lipase; experiment: Inhibition of endothelial lipase in hepatic lipase knock-out mouse plasma using D31-POPC-HDL as substrate incubated for 2 hrs by LC/MS analysis; assay type: cell-free; outline: as §5
[34] = Plasma concentration in Balb/c mouse at 30 mg/kg, po measured after 24 hrs; assay type: ADME, organism-based; outline: as §2
[35] = Plasma concentration in Balb/c mouse at 10 mg/kg, po measured after 7 hrs; assay type: ADME, organism-based; outline: as §2
[36] = Permeability of compound at pH 7.4 by PAMPA; assay type: ADME; details: read-out: permeability; outline: as §6

IC50 (Endothelial lipase [1]): 7700 nM | IC50 [2]: 52 nM
SMILES: CS(=O)(=O)C(C(=O)NCCCS(N)(=O)=O)c1nc2ccc(-c3ccccc3)cc2s1 (centres undefined)

Ratio [3]: 3.6 | remaining at 10 min, 0.5 µM [4]: 81% | Cmax [5]: 143 µM | half-life [6]: 2.3 h | concentration at 102 h [7]: 6.5 µM | Ratio [8]: > 15 | IC50 (Endothelial lipase [1]): 4.6 nM | concentration at 7 h [9]: 7.4 µM | concentration at 8 h [10]: 5.2 µM | IC50 [2]: 230 nM | Ratio [12]: 23 | half-life [13]: 2.3 h | AUC at 24 h [14]: 400 µM·h | IC50 (Endothelial lipase [15]): 120 nM | concentration at 24 h [16]: 0.014 µM | concentration at 7 h [18]: 2.42 µM | concentration at 24 h [19]: 0.045 µM | concentration at 24 h [20]: 1.8 µM | Cmax [21]: 39 µM | Tmax [22]: 0.25 h | Ratio [23]: > 15 | Tmax [24]: 1 h | Cmax [25]: 142 µM | IC50 (Endothelial lipase [26]): 83 nM | Ratio [27]: > 15 | Tmax [28]: 0.5 h | half-life [29]: 2.2 h | AUC at 24 h [30]: 240 µM·h | AUC at 24 h [31]: 111 µM·h | Papp [32]: 9.4 ×10⁻⁶ cm/s | IC50 (Endothelial lipase [33]): 310 nM | concentration at 24 h [34]: 0.025 µM | concentration at 7 h [35]: 1.7 µM
SMILES: COCCS(=O)(=O)C(C(=O)NCC(=O)NC1CC1)c1nc2ccc(-c3ccc(F)nc3)cc2s1 (centres undefined)
Activity (Mus musculus [11]): inactive | Activity (Mus musculus [17]): inactive | Ratio IC50 (Homo sapiens): 84

IC50 [2]: 130 nM | Papp [36]: 38.9 ×10⁻⁶ cm/s | IC50 (Endothelial lipase [15]): 290 nM | IC50 (Endothelial lipase [26]): 7 nM | Papp [32]: 25.2 ×10⁻⁶ cm/s
SMILES: CS(=O)(=O)C(C(=O)NCC(=O)NC1CC1)c1nc2ccc(-c3ccc(F)nc3)cc2s1 (centres undefined)
Ratio IC50 (Homo sapiens): 2.8
